Assay results reported in ChEMBL document CHEMBL3856229, “Hybrid Antibiotic Overcomes Resistance in P. aeruginosa by Enhancing Outer Membrane Penetration and Reducing Efflux” (J Med Chem, 2016).
pIC50: −log10 of the molar value. ≈ marks a conversion by molar mass, not a printed value.

Key:
Pseudomonas aeruginosa [1] = test: Antibacterial activity against multidrug/extremely drug-resistant/colistin-susceptible Pseudomonas aeruginosa isolate 100036; type: functional
Escherichia coli [2] = test: Antibacterial activity against Escherichia coli ATCC 25922 after 24 hrs by microtitre broth dilution method; type: functional; details: ATCC 25922, 24 h
[3] = test system: Stenotrophomonas maltophilia; test: Antibacterial activity against Stenotrophomonas maltophilia isolate CAN-ICU 62584 after 24 hrs by microtitre broth dilution method; type: functional; details: isolate CAN-ICU 62584, 24 h
Staphylococcus aureus [4] = test: Antibacterial activity against Staphylococcus aureus ATCC 29213 after 24 hrs by microtitre broth dilution method; type: functional; details: ATCC 29213, 24 h
Pseudomonas aeruginosa [5] = test: Antibacterial activity against multidrug-resistant/tobramycin-susceptible Pseudomonas aeruginosa isolate 86079; type: functional
Enterococcus faecalis = test: Antibacterial activity against Enterococcus faecalis ATCC 29212 after 24 hrs by microtitre broth dilution method; type: functional; details: ATCC 29212, 24 h
Staphylococcus aureus [6] = test: Antibacterial activity against methicillin-resistant Staphylococcus aureus ATCC 33592 after 24 hrs by microtitre broth dilution method; type: functional; details: ATCC 33592, 24 h
Pseudomonas aeruginosa [7] = test: Antibacterial activity against multidrug-resistant/tobramycin-susceptible Pseudomonas aeruginosa isolate 86053; type: functional
Pseudomonas aeruginosa [8] = test: Antibacterial activity against multidrug-resistant/tobramycin-susceptible Pseudomonas aeruginosa isolate 92014; type: functional
Pseudomonas aeruginosa [9] = test: Antibacterial activity against Pseudomonas aeruginosa PAO1; type: functional
Pseudomonas aeruginosa [10] = test: Antibacterial activity against multidrug-resistant/tobramycin-susceptible Pseudomonas aeruginosa isolate 86141; type: functional
Pseudomonas aeruginosa [11] = test: Antibacterial activity against pandrug-resistant Pseudomonas aeruginosa isolate 101243; type: functional
Pseudomonas aeruginosa [12] = test: Antibacterial activity against extremely drug-resistant Pseudomonas aeruginosa isolate 104354 infected in Galleria mellonella assessed as larvae survival at 50 mg/kg administered as single dose measured after 24 hrs (reference value: 27 %); type: functional; details: isolate 104354, 24 h
In short: (§1)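 Galleria mellonella larvae were infected with 10^6 CFU of XDR P. aeruginosa #104354, resistant to all antipseudomonal classes except colistin. A single injected drug dose was given 2 h post-infection: 50 mg/kg with survival read at 24 h, or 75 mg/kg with survival read at 96 h. Controls were infected untreated larvae and PBS-injected larvae. Two independent experiments of 15 larvae each (n = 30).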

Pseudomonas aeruginosa [13] = test: Antibacterial activity against multidrug/extremely drug-resistant/colistin-susceptible Pseudomonas aeruginosa isolate 101885; type: functional
Pseudomonas aeruginosa [14] = test: Antibacterial activity against multidrug-resistant/tobramycin-susceptible Pseudomonas aeruginosa isolate 108590; type: functional
Pseudomonas aeruginosa [15] = test: Antibacterial activity against multidrug-resistant/tobramycin-susceptible Pseudomonas aeruginosa isolate 86067; type: functional
Pseudomonas aeruginosa [16] = test: Antibacterial activity against multidrug/extremely drug-resistant/colistin-susceptible Pseudomonas aeruginosa isolate 260-97103; type: functional
Pseudomonas aeruginosa [17] = test: Antibacterial activity against gentamicin-resistant Pseudomonas aeruginosa isolate CAN-ICU 62308 after 24 hrs by microtitre broth dilution method; type: functional; details: isolate CAN-ICU 62308, 24 h
[18] = Inhibition of Pseudomonas aeruginosa DNA gyrase A assessed as inhibition of DNA supercoiling using PBR322 DNA as substrate after 30 mins by SYBR Gold staining based agarose gel electrophoresis
Pseudomonas aeruginosa [19] = test: Antimicrobial activity against Pseudomonas aeruginosa PAO750; type: functional
In short: (§2)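 MICs were measured in PAO1 and in PAO750. PAO750 is a PAO1 derivative lacking the MexAB-OprM, MexCD-OprJ, MexEF-OprN, MexJK and MexXY efflux pumps and the outer membrane protein OpmH.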

Pseudomonas aeruginosa [20] = test: Antibacterial activity against multidrug-resistant/tobramycin-susceptible Pseudomonas aeruginosa isolate 83182; type: functional
Escherichia coli [21] = test: Antibacterial activity against amikacin-resistant Escherichia coli isolate CAN-ICU 63074 after 24 hrs by microtitre broth dilution method; type: functional; details: isolate CAN-ICU 63074, 24 h
Pseudomonas aeruginosa [22] = test: Antibacterial activity against multidrug-resistant/tobramycin-susceptible Pseudomonas aeruginosa isolate 79199; type: functional
Pseudomonas aeruginosa [23] = test: Antibacterial activity against multidrug/extremely drug-resistant/colistin-susceptible Pseudomonas aeruginosa isolate 264-104354; type: functional
Acinetobacter baumannii = test: Antibacterial activity against Acinetobacter baumannii isolate CAN-ICU 63169 after 24 hrs by microtitre broth dilution method; type: functional; details: isolate CAN-ICU 63169, 24 h
Pseudomonas aeruginosa [24] = test: Antibacterial activity against multidrug-resistant/tobramycin-susceptible Pseudomonas aeruginosa isolate 80621; type: functional
Pseudomonas aeruginosa [25] = test: Antibacterial activity against multidrug-resistant/tobramycin-susceptible Pseudomonas aeruginosa isolate 85322; type: functional
Pseudomonas aeruginosa [26] = test: Antimicrobial activity against Pseudomonas aeruginosa PAO200; type: functional
In short: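 MIC (µg/mL) determined in PAO200, a PAO1-derived MexAB-OprM deletion strain used to assess efflux effects.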

Pseudomonas aeruginosa [27] = test: Ratio of MIC for Pseudomonas aeruginosa PAO1 after 25 serial passages to MIC for Pseudomonas aeruginosa PAO1 prior to 25 serial passages; type: functional
In short: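 P. aeruginosa PAO1 exposed to sub-inhibitory (0.5 x MIC) drug over successive subcultures as a resistance-selection procedure. MIC compared after versus before passaging.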

Enterococcus faecium = test: Antibacterial activity against Enterococcus faecium ATCC 27270 after 24 hrs by microtitre broth dilution method; type: functional; details: ATCC 27270, 24 h
[28] = test system: Staphylococcus epidermidis; test: Antibacterial activity against methicillin-resistant Staphylococcus epidermidis isolate CAN-ICU 61589 after 24 hrs by microtitre broth dilution method; type: functional; details: isolate CAN-ICU 61589, 24 h
Streptococcus pneumoniae = test: Antibacterial activity against Streptococcus pneumoniae ATCC 49619 after 24 hrs by microtitre broth dilution method; type: functional; details: ATCC 49619, 24 h
Pseudomonas aeruginosa [29] = test: Antibacterial activity against Pseudomonas aeruginosa ATCC 27853 after 24 hrs by microtitre broth dilution method; type: functional; details: ATCC 27853, 24 h
Escherichia coli [30] = test: Antibacterial activity against gentamicin-resistant Escherichia coli isolate CAN-ICU 61714 after 24 hrs by microtitre broth dilution method; type: functional; details: isolate CAN-ICU 61714, 24 h
Escherichia coli [31] = test: Antibacterial activity against gentamicin/tobramycin/ciprofloxacin-resistant Escherichia coli isolate CANWARD-2011 97615 harboring AAC3-2A after 24 hrs by microtitre broth dilution method; type: functional; details: isolate CANWARD-2011 97615, 24 h
Pseudomonas aeruginosa [32] = test: Antibacterial activity against multidrug/extremely drug-resistant/colistin-susceptible Pseudomonas aeruginosa isolate 259-96918; type: functional
Pseudomonas aeruginosa [33] = test: Antibacterial activity against gentamicin/tobramycin-resistant Pseudomonas aeruginosa isolate CANWARD-2011 96846 after 24 hrs by microtitre broth dilution method; type: functional; details: isolate CANWARD-2011 96846, 24 h
Pseudomonas aeruginosa [34] = test: Antibacterial activity against multidrug/extremely drug-resistant/colistin-susceptible Pseudomonas aeruginosa isolate 262-101856; type: functional
[35] = Selectivity ratio of MIC for Pseudomonas aeruginosa PAO1 to MIC for Pseudomonas aeruginosa PAO750; type: functional; in short: as §2
Pseudomonas aeruginosa [36] = test: Antibacterial activity against extremely drug-resistant Pseudomonas aeruginosa isolate 104354 infected in Galleria mellonella assessed as larvae survival at 75 mg/kg administered as single dose measured after 96 hrs; type: functional; details: isolate 104354, 96 h; in short: as §1
Klebsiella pneumoniae = test: Antibacterial activity against Klebsiella pneumoniae ATCC 13883 after 24 hrs by microtitre broth dilution method; type: functional; details: ATCC 13883, 24 h
Pseudomonas aeruginosa [37] = test: Antibacterial activity against multidrug-resistant/tobramycin-susceptible Pseudomonas aeruginosa isolate 84745; type: functional
Pseudomonas aeruginosa [38] = test: Antibacterial activity against multidrug-resistant/tobramycin-susceptible Pseudomonas aeruginosa isolate 86052; type: functional
Pseudomonas aeruginosa [39] = test: Antibacterial activity against pandrug-resistant Pseudomonas aeruginosa isolate 91433; type: functional
[40] = test system: Staphylococcus epidermidis; test: Antibacterial activity against methicillin-susceptible Staphylococcus epidermidis isolate CANWARD-2008 81388 after 24 hrs by microtitre broth dilution method; type: functional; details: isolate CANWARD-2008 81388, 24 h

For `COc1c(N2C[C@@H]3CCCN[C@@H]3C2)c(F)cc2c(=O)c(C(=O)O)cn(C3CC3)c12` [MOXIFLOXACIN], the MIC (Pseudomonas aeruginosa [1]) was 128 µg/mL (≈ 319 µM), the MIC (Escherichia coli [2]) was no more than 0.25 µg/mL and the MIC [3] was 4 µg/mL (≈ 9.96 µM). The MIC (Staphylococcus aureus [4]) was no more than 0.25 µg/mL, the MIC (Pseudomonas aeruginosa [5]) was greater than 16 µg/mL and the MIC (Enterococcus faecalis) was no more than 0.25 µg/mL. It also gave an MIC (Staphylococcus aureus [6]) of no more than 0.25 µg/mL, an MIC (Pseudomonas aeruginosa [7]) of 16 µg/mL (≈ 39.9 µM) and an MIC (Pseudomonas aeruginosa [8]) of 16 µg/mL (≈ 39.9 µM). The MIC (Pseudomonas aeruginosa [9]) was 1 µg/mL (≈ 2.49 µM), the MIC (Pseudomonas aeruginosa [10]) was greater than 16 µg/mL and the MIC (Pseudomonas aeruginosa [11]) was 8 µg/mL (≈ 19.9 µM). The survival at 50 mg/kg (Pseudomonas aeruginosa [12]) was 27%, the MIC (Pseudomonas aeruginosa [13]) was 128 µg/mL (≈ 319 µM) and the MIC (Pseudomonas aeruginosa [14]) was 16 µg/mL (≈ 39.9 µM). It also gave an MIC (Pseudomonas aeruginosa [15]) of 16 µg/mL (≈ 39.9 µM), an MIC (Pseudomonas aeruginosa [16]) of 32 to 64 µg/mL (≈ 79.7 to 159 µM) and an MIC (Pseudomonas aeruginosa [17]) of 16 µg/mL (≈ 39.9 µM). For the same compound, the pIC50 [18] was 5.59, the MIC (Pseudomonas aeruginosa [19]) was 0.0078 µg/mL (≈ 0.0194 µM) and the MIC (Pseudomonas aeruginosa [20]) was 16 µg/mL (≈ 39.9 µM). For the same compound, the MIC (Escherichia coli [21]) was 1 µg/mL (≈ 2.49 µM), the MIC (Pseudomonas aeruginosa [22]) was greater than 16 µg/mL and the MIC (Pseudomonas aeruginosa [23]) was 32 to 64 µg/mL (≈ 79.7 to 159 µM). For the same compound, the MIC (Acinetobacter baumannii) was 1 µg/mL (≈ 2.49 µM), the MIC (Pseudomonas aeruginosa [24]) was 8 µg/mL (≈ 19.9 µM) and the MIC (Pseudomonas aeruginosa [25]) was 8 µg/mL (≈ 19.9 µM). It also gave an MIC (Pseudomonas aeruginosa [26]) of 0.25 µg/mL (≈ 0.623 µM), a Ratio (Pseudomonas aeruginosa [27]) of 16 and an MIC (Enterococcus faecium) of 2 µg/mL (≈ 4.98 µM). The MIC [28] was 64 µg/mL (≈ 159 µM), the MIC (Streptococcus pneumoniae) was no more than 0.25 µg/mL and the MIC (Pseudomonas aeruginosa [29]) was 4 µg/mL (≈ 9.96 µM). The MIC (Escherichia coli [30]) was 0.5 µg/mL (≈ 1.25 µM), the MIC (Escherichia coli [31]) was 32 µg/mL (≈ 79.7 µM) and the MIC (Pseudomonas aeruginosa [32]) was 512 µg/mL (≈ 1280 µM). For the same compound, the MIC (Pseudomonas aeruginosa [33]) was 16 µg/mL (≈ 39.9 µM), the MIC (Pseudomonas aeruginosa [34]) was 64 to 128 µg/mL (≈ 159 to 319 µM) and the Selectivity ratio [35] was 128. The survival at 75 mg/kg (Pseudomonas aeruginosa [36]) was 7%, the MIC (Klebsiella pneumoniae) was no more than 0.25 µg/mL and the MIC (Pseudomonas aeruginosa [37]) was 16 µg/mL (≈ 39.9 µM). The MIC (Pseudomonas aeruginosa [38]) was greater than 16 µg/mL, the MIC (Pseudomonas aeruginosa [39]) was 8 to 16 µg/mL (≈ 19.9 to 39.9 µM) and the MIC [40] was no more than 0.25 µg/mL.
